# MPTP inh: blocks calcium-induced mitochondrial swelling; AID 602449; inhibition, % at 10 µM; actives 1.4% (n = 360,000); isolated mouse mitochondria, Ca2+ swelling absorbance, 30 min;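 active = inhibition of 50% or more, scaled per plate between neutral and stimulator controls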;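 note: 0% = DMSO wells given calcium and 100% = 1 mM EGTA wells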
# OX1R antag-1: human HCRTR1 antagonism | O43613 | CHO/OX1R cells, Fluo-8 calcium fluorescence, orexin A | inhibition, % at 5 µM | actives 0.43% (n = 330,000) | AID 434989;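 active = inhibition above its plate's threshold, mean inhibition of all tested compounds on the plate plus 3 SD, cut at about 37% in these data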;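 note: 0% = orexin A challenge wells and 100% = SB-334867-A antagonist wells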
# OX1R antag-2: blocks the human orexin 1 receptor; OX1R-expressing cells, FRET antagonist read-out; inhibition, % at 6.6 µM; actives 1.8% (n = 330,000); AID 485270; in the data active = inhibition mostly above about 38%, no sharp cut-off; inactive = mostly below about 40%;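 note: 0% = agonist challenge alone and 100% = reference antagonist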
# GPR7 antagonist: antagonists of human GPR7 (neuropeptides B/W receptor 1) | inhibition, % at 4.4 µM | GPR7-expressing cells, fluorescence antagonist assay | P48145 | AID 1861 | actives 1.1% (n = 290,000); in the data active = inhibition above about 16%, passing the limit was not always enough;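 note: cells stimulated with the agonist NPW; 0% = agonist with vehicle and 100% = vehicle without agonist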
# Target sequence (P48145 whole entry, looked up): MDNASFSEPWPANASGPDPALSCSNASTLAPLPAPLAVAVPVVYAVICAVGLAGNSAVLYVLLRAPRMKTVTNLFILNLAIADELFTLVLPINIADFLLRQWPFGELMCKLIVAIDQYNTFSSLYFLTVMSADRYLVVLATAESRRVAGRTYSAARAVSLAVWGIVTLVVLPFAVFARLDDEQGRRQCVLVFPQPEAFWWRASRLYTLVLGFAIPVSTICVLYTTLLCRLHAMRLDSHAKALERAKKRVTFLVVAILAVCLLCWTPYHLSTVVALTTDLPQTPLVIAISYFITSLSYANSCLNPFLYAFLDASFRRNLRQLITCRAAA
# CHO parental Ca: signal in parental CHO cells, OX1R antagonist counter-screen; inhibition, % at 5.6 µM; parental CHO-K1, ATP-induced calcium, Fluo-8 fluorescence; actives 0.63% (n = 330,000); AID 463079;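 active = inhibition above that plate's mean sample inhibition plus 3 SD, cut at about 26% in these data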;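 note: 0% = ATP-challenged DMSO wells and 100% = DMSO wells without ATP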
#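 Assay system – parental CHO cells · Reagent – ATP stimulus · Detection – intracellular calcium via Fluo-8 no-wash fluorescent dye · Evaluation – percent inhibition of ATP-evoked calcium rise, normalized to controls · Controls – ATP wells versus no-ATP DMSO wells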
# GPR7 antag cf: confirmation of human GPR7 antagonists. shares compounds with GPR7 antagonist. GPR7-expressing cells, calcium fluorescence antagonist mode. inhibition, % at 4.4 µM. actives 52% (n = 2,400). AID 1952; in the data active = inhibition above about 24%;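 note: stimulated with the GPR7 agonist NPW; 0% = agonist plus vehicle and 100% = vehicle alone without agonist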
# MCHR1 antag: MCHR1 (human) antagonism in GPR7 counter-screen. shares compounds with GPR7 antagonist. MCHR1-expressing cells, fluorescence antagonist assay. inhibition, % at 4.4 µM. actives 62% (n = 2,400); in the data active = inhibition above about 22%;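 note: 0% = vehicle with agonist and 100% = vehicle without agonist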
# The depositor's hits bear a star; . = no result given. Hits are enriched below; roughly 3.8% of the tested compounds scored in any of these assays.
SMILES,MPTP inh,OX1R antag-1,OX1R antag-2,GPR7 antagonist,CHO parental Ca,GPR7 antag cf,MCHR1 antag
CSCCC(C(=O)Nc1c(C)cccc1C)N(Cc1ccccc1)Cc1ccccc1 (configuration not stated),1,.,.,.,.,.,.
O=C(NC1CCCCC1)C(c1cccs1)N(Cc1cccs1)C(=O)c1ccco1 (configuration not stated),2,-4,39,25*,-19,22,27*
CCOc1ccccc1N=c1oc2cc(O)ccc2cc1C(=O)NCC1CCCO1 (configuration not stated),0,-3,5,29*,-12,19,20
N#CCCn1cc(/C=N/O)c(-c2ccc(Cl)cc2)n1,-3,10,2,4,-13,.,.
Cc1oc2c(Cl)c(Cl)c(O)c(CN(C)C)c2c1C(=O)c1ccc(Cl)cc1,2,.,.,-18,.,.,.
O=C(COc1ccc(-n2cnnn2)cc1)Nc1ccc(Br)cc1F,2,15,-2,.,25,.,.
O=S(=O)(Cc1ccc(Cl)cc1)NCc1cccnc1,2,-15,12,25*,-13,-4,-3
COc1cccc(Cn2cccc(NC(=O)Nc3cccc(C#N)c3)c2=O)c1,.,-6,50,27*,-16,26*,67*
CC(=O)c1ccc(OCC(O)CN(C)CCOc2ccc(Br)cc2)cc1 (configuration not stated),1,-11,7,23*,17,37*,55*
O=C(NCc1ccc(Cl)cc1)Nc1ccc(F)cc1,5,.,.,-27,.,.,.
CCc1ccc(Cn2nnc(C(=O)Nc3ccc(OC)cc3OC)c2N)cc1,2,14,20,25*,3,42*,19
O=C(CCN1CCOCC1)NNC(=O)c1ccc(Cl)c([N+](=O)[O-])c1,1,-5,14,.,-5,.,.
Cc1noc(C)c1C(=O)Nc1cc(Cl)ccc1N1CCOCC1,0,-24,0,.,-26,.,.
Cc1ccc(NC(=O)c2ccc(Cl)c(S(=O)(=O)N3CCCCCC3)c2)nc1,0,-25,20,.,-25,.,.
CC(=O)Nc1ccc(/C=N/N2C(=O)NC(C)(c3ccc(OC(F)F)cc3)C2=O)cc1 (configuration not stated),-1,53*,-10,39*,36*,98*,99*
CCOc1ccc(NC(=O)C(C)NS(=O)(=O)c2ccc(NC(C)=O)cc2)cc1 (configuration not stated),-1,-25,20,-9,-13,.,.
CCOC(=O)CC(NC(=O)CCc1c(C)nc2ncnn2c1C)c1ccc(C)cc1 (configuration not stated),0,-15,1,-3,-3,.,.
COc1ccc(C(=O)Nc2ccccc2C(=O)O)cc1Cl,-1,-2,18,6,3,.,.
CCCCCCCC1CC(CSc2ncn[nH]2)OC1=O (configuration not stated),1,-11,7,21*,-7,38*,38*
O=C(NC1CCN(C(=O)C2CCCCC2)CC1)c1ccccc1,-2,-10,5,-16,-11,.,.
Cc1sc(NC(=O)c2ccco2)c(CN2CCN(c3ccccn3)CC2)c1C,5,-24,12,32*,-30,13,49*
O=C(Nc1ccc(-c2nc3cccnc3s2)cc1)c1ccco1,0,-29,17,2,-4,.,.
C=CCc1cccc(CNc2nc3ccccc3n2CC)c1O,-2,-7,40,-4,-10,.,.
Cc1ccc(OCCOCCN2CCN(C)CC2)c(C(C)(C)C)c1,2,2,9,-6,-9,.,.
COCCN(C(=O)c1csnn1)C(C(=O)NC1CCCC1)c1ccccc1 (configuration not stated),1,-24,15,44*,-18,1,-6
SMILES,MPTP inh,OX1R antag-1,OX1R antag-2,GPR7 antagonist,CHO parental Ca,GPR7 antag cf,MCHR1 antag
CS(=O)(=O)CCC(C(=O)OCc1ccc(Cl)cc1)N1C(=O)c2ccccc2C1=O (configuration not stated),0,-11,14,16,3,.,.
COC(=O)c1cc(S(=O)(=O)NCc2cccc(Br)c2)c[nH]1,-2,-5,3,-8,-3,.,.
O=S(=O)(c1ccccc1)N1CCN(C(=S)Nc2ccc(F)cc2)CC1,1,-24,13,-1,7,.,.
CCCCC1CC(CSc2ncn[nH]2)OC1=O (configuration not stated),1,-12,0,2,0,.,.
COc1ccc([N+](=O)[O-])cc1C(=O)C(=O)c1ccccc1,0,-30,12,0,-10,.,.
O=C(Nc1ncc(Cc2cccc(Cl)c2Cl)s1)c1ccc([N+](=O)[O-])cc1,25,-24,24,-9,-3,.,.
O=C(CCCc1cccs1)N1CCN(S(=O)(=O)c2ccccc2Br)CC1,-1,-27,13,29*,-6,11,25*
Cc1[nH]n(-c2ccccc2)c(=O)c1-c1ccccc1,-9,-21,2,-9,-5,.,.
COc1ccc(CC(=O)N/N=C(\C)c2cccs2)cc1,0,-20,13,31*,-11,-6,4
COc1cccc(NC(=O)c2nnn(Cc3ccc(Br)cc3F)c2N)c1,0,33,3,24*,21,53*,53*
CCC(CO)Oc1cc(NCc2ccccc2)c2ncn(C(C)C)c2c1 (configuration not stated),1,-24,14,.,-20,.,.
O=C(CSc1nc2ccccc2s1)N1c2ccccc2Sc2ccc(C(F)(F)F)cc21,1,-12,6,-18,-3,.,.
CCNC(=S)N1CCN(c2ccc([N+](=O)[O-])cc2)CC1,1,-20,47,27*,-5,10,12
COc1cccc(-c2cc3nc(-c4ccccc4)cc(N4CCN(C(=O)c5ccoc5)CC4)n3n2)c1,-1,.,.,.,.,.,.
CN1/C(=C\C(=O)COC(=O)Cn2nnc(-c3ccccc3)n2)C(C)(C)c2ccccc21,0,37,31,26*,54*,18,38*
CC(S(=O)(=O)c1ccccc1)S(=O)(=O)c1ccccc1,1,.,.,.,.,.,.
Cn1ccnc1C1CCCCN1Cc1nc(-c2ccc(Cl)cc2)no1 (configuration not stated),-1,-31,21,26*,-1,34*,22*
O=C(CCC(=O)N1CCCCCC1)Nc1ccc([N+](=O)[O-])cc1,0,-1,20,34*,-5,3,8
O=C(c1ccc(NS(=O)(=O)c2cccs2)cc1)N1CCCCC1,4,3,27,21*,-3,-15,3

# Bioassay records as filed in PubChem BioAssay.
